Measurements reported in ChEMBL document CHEMBL4014309, “Development of an Acrylate Derivative Targeting the NLRP3 Inflammasome for the Treatment of Inflammatory Bowel Disease” (J Med Chem, 2017).
The source made the active and inactive calls. The calls are words filed in the database; no cut-off is given here.

Assays:
[1] = Cysteamine reactivity of the compound in PBS assessed as second order rate constant for free cysteamine release at 250 uM and pH 7.4 after 90 mins by DTNB reagent based RP-UHPLC analysis
How it was run: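 Compound (250 µM) was mixed with equimolar cysteamine in pH 7.4 PBS containing 12.5% CH3CN at 37 °C. Free cysteamine was tracked with DTNB at several time points over 90 min. Second-order k2 came from 1/[CAM] = 1/[CAM]0 + kt, using 3–10 points per plot; mean ± SEM of ≥3 experiments.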

[2] = Glutathione reactivity assessed as adduct formation of the compound at pH 7.4 and 9
[3] = Cysteamine reactivity in PBS assessed as free compound level at pH 7.4 measured after 60 mins by DTNB reagent based RP-UHPLC analysis
How it was run: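 The compound was reacted with excess cysteamine in pH 7.4 phosphate buffer with CH3CN cosolvent at 37 °C. Remaining compound was followed by UHPLC over 4 h, sampled at 30 min, 60 min and 4 h, and expressed as percent of starting concentration.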

[4] = Cytotoxicity against human THP1 cells assessed as reduction in cell viability after 72 hrs by MTT assay; type: cell-based; conditions: THP-1 cells, read-out: TC50
How it was run: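 Human THP-1 cells were exposed to 0.1–100 µM for 72 h, and viability was read by MTT. TC50 is the concentration that cuts viability by 50%; percent viable cells at 100 µM is also reported. Mean ± SEM of ≥3 experiments.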

[5] = molecular target: NACHT, LRR and PYD domains-containing protein 3 (Homo sapiens) (UniProt Q96P20); assay: Inhibition of NLRP3 in PMA-differentiated and LPS-primed human THP1 cells assessed as decrease in ATP-induced pyroptosis measured as LDH activity at 10 uM preincubated for 1 hr followed by ATP addition measured after 1 hr by colorimetric assay relative to control
How it was run: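 THP-1 cells were PMA-differentiated and LPS-primed, then pretreated with vehicle or compound (10 µM, 1 h). Pyroptosis was triggered with ATP (5 mM). LDH in supernatant was measured colorimetrically 1 h after ATP and expressed as percent decrease versus vehicle, mean ± SEM of ≥3 experiments.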

[6] = molecular target: NACHT, LRR and PYD domains-containing protein 3 (Mus musculus) (UniProt Q8R4B8); assay: Inhibition of NLRP3 inflammasome in LPS-primed C57BL/6 mouse bone marrow derived macrophages assessed as reduction in ATP-induced caspase-1 activation at 10 to 100 uM preincubated for 1 hr followed by stimulation with ATP measured after 30 mins by Western blot analysis
[7] = species: Mus musculus; assay: Inhibition of NF-kB signaling pathway in C57BL/6 mouse bone marrow derived macrophages assessed as reduction in LPS-induced IL-6 gene expression at 10 to 100 uM preincubated for 30 mins followed by LPS stimulation measured after 4 hrs by qRT-PCR analysis
How it was run: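 C57BL/6 bone marrow macrophages, differentiated with 20% L-cell medium, were preincubated with compound for 30 min. They were then left untreated or given LPS (1 ng/mL, 4 h). Tnfa, Il6 and Il1b expression was measured by quantitative RT-PCR as 2^-ΔΔCt.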

[8] = molecular target: NACHT, LRR and PYD domains-containing protein 3 (Homo sapiens) (UniProt Q96P20); assay: Inhibition of recombinant YFP-tagged NLRP3 (unknown origin) expressed in HEK293 cells co-expressing luciferase at 10 to 100 uM after 24 hrs by BRET assay; type: cell-based
How it was run: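 HEK293 cells stably expressing YFP-NLRP3-Luc were grown in DMEM with 10% FCS, plated on poly-L-lysine, and exposed to compound or vehicle (15 h per methods; 24 h per figure legend). Cells were washed, then BRET was read after adding coelenterazine-H (5 µM). Kinetics used nigericin (10 µM) in vehicle or high-K+ (140 mM) buffer. Slopes of three phases were taken; mean ± SEM, n = 5–12.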

[9] = molecular target: NACHT, LRR and PYD domains-containing protein 3 (Homo sapiens) (UniProt Q96P20); assay: Irreversible inhibition of His-FLAG- tagged NLRP3-ATPase (unknown origin) at 100 uM preincubated for 55 mins followed by compound wash-out and ATP addition measured after 40 mins by ADP-Glo assay
How it was run: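 His-FLAG NLRP3 (105 ng/well) captured on anti-FLAG-coated, BSA-blocked wells for 3 h at 4 °C. Compound (100 µM final, 2% DMSO) preincubated 55 min at 37 °C. Wells were washed three times (or not washed), then ATP (250 µM) was added for 40 min at 37 °C. ADP was read by ADP-Glo. Equal protein loading was checked by anti-His ELISA.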

[10] = Stability of the compound in simulated intestinal fluid at 1.56 mg as suspension in olive oil and pH 7 after 2 hrs by UHPLC-MS analysis
How it was run: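 1.56 mg suspended in 100 µL olive oil, mixed with 100 µL SGF (pH 2, pepsin 3.2 mg/mL) for 2 h at 37 °C with shaking. Then 200 µL SIF (pH 7, pancreatin 2 mg/mL) was added for a further 2 h. Dedicated samples at 0, 30, 60 and 120 min were extracted with acetonitrile and analysed by UHPLC-MS. ≥3 repeats.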

[11] = Drug metabolism in Sprague-Dawley rat ileum tract assessed as 2-(2-chlorobenzyl)acrylic acid level at 12.5 mg as suspension in olive oil measured after 2 hrs by UHPLC-M; type: ADME; conditions: in vivo
[12] = tested on: Rattus norvegicus; assay: Antiinflammatory activity in DNBS-induced Sprague-Dawley rat colitis model assessed as DNBS-induced decrease in colonic length at 12.5 mg/kg/day, ig administered as suspension in olive oil for 6 days simulatneously with 6 days of DNBS-challenge (reference value: -34.4%); type: functional; parameters: scale not given: the % may be the effect or the level left
[13] = tested on: Rattus norvegicus; assay: Antiinflammatory activity in DNBS-induced Sprague-Dawley rat colitis model assessed as DNBS-induced macroscopic damage score at 12.5 mg/kg/day, ig administered as suspension in olive oil for 6 days simulatneously with 6 days of DNBS-challenge (reference value: 8.6 +/- 0.6); type: functional
[14] = tested on: Rattus norvegicus; assay: Anti-inflammatory activity in DNBS-induced Sprague-Dawley rat colitis model assessed as reduction in DNBS-induced IL-1beta levels in colon administered ig for 6 days simulatneously with 6 days of DNBS-challenge by ELISA; type: functional
[15] = tested on: Rattus norvegicus; assay: Anti-inflammatory activity in DNBS-induced Sprague-Dawley rat colitis model assessed as DNBS-induced TNFalpha levels in colon at 50 mg/kg/day, ig for 6 days simulatneously with 6 days of DNBS-challenge by ELISA (reference value: 5.9 +/- 0.6 pg/mg); type: functional
[16] = molecular target: NACHT, LRR and PYD domains-containing protein 3 (Mus musculus) (UniProt Q8R4B8); assay: Inhibition of NLRP3 inflammasome in LPS-primed C57BL/6 mouse bone marrow derived macrophages assessed as reduction in ATP-induced pyroptosis at 10 to 100 uM preincubated for 1 hr followed by stimulation with ATP measured after 30 mins by LDH release assay
How it was run: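 Bone marrow macrophages from C57BL/6 mice, differentiated with 20% L-cell medium, primed with LPS (1 µg/mL, 3 h). Test agent or vehicle was added for 1 h, then ATP (5 mM, 30 min) or nigericin (10 µM, 30 min). IL-1β in the medium was measured by ELISA. LDH in the medium was measured colorimetrically as % of total cellular LDH.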

NACHT, LRR and PYD domains-containing protein 3 (Homo sapiens), sequence (Q96P20 whole entry, the tested form may be a part): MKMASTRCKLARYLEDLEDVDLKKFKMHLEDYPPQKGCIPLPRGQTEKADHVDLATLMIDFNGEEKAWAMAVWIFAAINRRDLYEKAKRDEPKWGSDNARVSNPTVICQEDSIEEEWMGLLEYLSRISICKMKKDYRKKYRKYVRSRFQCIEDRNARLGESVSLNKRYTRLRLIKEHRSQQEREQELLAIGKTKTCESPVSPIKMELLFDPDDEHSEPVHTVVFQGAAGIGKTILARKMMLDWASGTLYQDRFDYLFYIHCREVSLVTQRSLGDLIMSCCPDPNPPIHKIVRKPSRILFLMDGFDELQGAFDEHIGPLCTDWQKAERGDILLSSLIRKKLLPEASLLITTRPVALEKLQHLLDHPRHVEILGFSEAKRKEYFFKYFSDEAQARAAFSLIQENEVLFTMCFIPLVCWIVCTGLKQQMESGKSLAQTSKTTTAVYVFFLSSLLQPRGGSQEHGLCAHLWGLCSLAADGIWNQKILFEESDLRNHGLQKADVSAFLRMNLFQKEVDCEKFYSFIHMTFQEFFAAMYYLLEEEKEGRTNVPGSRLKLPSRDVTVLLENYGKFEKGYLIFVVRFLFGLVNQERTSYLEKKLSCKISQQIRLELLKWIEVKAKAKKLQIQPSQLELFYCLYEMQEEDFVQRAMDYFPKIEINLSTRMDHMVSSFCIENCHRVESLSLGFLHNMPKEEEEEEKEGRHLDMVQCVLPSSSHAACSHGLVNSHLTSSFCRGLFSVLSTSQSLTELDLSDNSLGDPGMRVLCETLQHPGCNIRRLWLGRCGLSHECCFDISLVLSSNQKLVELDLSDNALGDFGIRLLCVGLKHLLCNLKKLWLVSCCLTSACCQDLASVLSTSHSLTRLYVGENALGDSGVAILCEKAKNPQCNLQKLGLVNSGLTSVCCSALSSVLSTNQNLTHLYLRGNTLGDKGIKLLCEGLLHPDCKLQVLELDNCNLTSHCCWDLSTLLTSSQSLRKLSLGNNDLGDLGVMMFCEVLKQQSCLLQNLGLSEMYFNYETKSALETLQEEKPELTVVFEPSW
NACHT, LRR and PYD domains-containing protein 3 (Mus musculus), sequence (Q8R4B8 whole entry, the tested form may be a part): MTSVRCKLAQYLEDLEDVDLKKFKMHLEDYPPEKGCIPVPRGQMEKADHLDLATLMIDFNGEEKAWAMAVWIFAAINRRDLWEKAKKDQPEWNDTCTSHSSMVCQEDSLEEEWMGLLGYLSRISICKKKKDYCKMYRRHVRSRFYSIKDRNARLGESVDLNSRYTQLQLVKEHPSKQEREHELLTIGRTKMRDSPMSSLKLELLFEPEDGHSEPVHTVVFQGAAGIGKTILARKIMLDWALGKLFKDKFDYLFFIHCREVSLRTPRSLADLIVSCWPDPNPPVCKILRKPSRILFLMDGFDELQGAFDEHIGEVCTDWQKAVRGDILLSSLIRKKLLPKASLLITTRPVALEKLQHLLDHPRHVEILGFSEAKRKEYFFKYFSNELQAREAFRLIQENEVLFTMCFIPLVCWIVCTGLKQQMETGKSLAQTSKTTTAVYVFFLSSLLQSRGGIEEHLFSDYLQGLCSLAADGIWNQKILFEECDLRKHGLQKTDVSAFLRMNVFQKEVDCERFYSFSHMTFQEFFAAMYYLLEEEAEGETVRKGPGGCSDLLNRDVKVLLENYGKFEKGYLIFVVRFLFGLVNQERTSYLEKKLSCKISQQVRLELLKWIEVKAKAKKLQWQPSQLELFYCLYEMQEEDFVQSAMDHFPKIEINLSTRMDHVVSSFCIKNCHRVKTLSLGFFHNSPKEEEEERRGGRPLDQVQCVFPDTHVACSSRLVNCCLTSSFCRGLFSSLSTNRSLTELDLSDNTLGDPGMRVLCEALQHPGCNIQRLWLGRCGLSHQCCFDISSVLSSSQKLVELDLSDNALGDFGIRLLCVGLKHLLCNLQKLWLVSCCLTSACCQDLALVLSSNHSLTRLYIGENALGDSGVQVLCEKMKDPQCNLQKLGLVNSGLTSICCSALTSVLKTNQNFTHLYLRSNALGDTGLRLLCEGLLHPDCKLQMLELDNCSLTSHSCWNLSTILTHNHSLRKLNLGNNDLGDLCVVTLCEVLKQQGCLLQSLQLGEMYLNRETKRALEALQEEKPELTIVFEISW

inhibition [5]: 33.6% | inhibition [6]: Active | inhibition [7]: Active | inhibition [8]: Active | inhibition [9]: 40% | Drug metabolism [11]: Metabolite_Detected | inhibition [16]: Active
Structure (SMILES): C=C(Cc1ccccc1Cl)C(=O)OCC
Drug metabolism [1]: Metabolite not detected | Drug metabolism [2]: Metabolite not detected | Stability [3]: 83.3% | CC50 at 72 h [4]: > 100 µM | Stability [10]: > 99.5% | Activity [12]: -19% | Activity_index [13]: 4.7 | Activity [14]: Dose-dependent effect | Activity [15]: 2.7 pg/mg
